Assay results from ChEMBL document CHEMBL3259680, “Discovery and Biological Evaluation of Novel Dual EGFR/c-Met Inhibitors” (ACS Med Chem Lett, 2014).
The source made the active and inactive calls. No cut-off for these calls is given here.

Tests used:
[1] = biological target: Epidermal growth factor receptor (Homo sapiens, UniProt P00533, L858R); assay: Inhibition of recombinant EGFR L858R mutant (unknown origin) using poly-GT peptide as substrate after 1 hr by Transcreener assay; type: protein assay
MDCK [2] = assay: Cytotoxicity against MDCK cells assessed as cell death at 1 uM after 48 hrs; type: cell-based, Canis lupus familiaris; settings: dog
[3] = biological target: T1, Hepatocyte growth factor receptor (Homo sapiens, UniProt P08581); assay: Inhibition of c-MET phosphorylation in human NCI-H1993 cells at 1 uM after 1 hr by Western blot analysis; type: cell-based
Insulin receptor = Insulin receptor (Homo sapiens, UniProt P06213); assay: Inhibition of recombinant INSR (unknown origin) using fluorescent dye-labelled KKSRGDYMTMQIG peptide peptide as substrate after 1 hr by IMAP assay
[4] = biological target: T1, Hepatocyte growth factor receptor; assay: Competitive inhibition of recombinant c-MET (unknown origin) using poly-AEKY peptide as substrate by Lineweaver-Burk double reciprocal plot method
In short: (§1)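 Recombinant enzyme activity (Vmax) measured at varied ATP and inhibitor concentrations; signal shifts (ΔS) plotted as Lineweaver–Burk double reciprocal plot to assess binding mode versus ATP.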

[5] = biological target: Mast/stem cell growth factor receptor Kit (Homo sapiens) (UniProt P10721); assay: Inhibition of recombinant c-KIT (unknown origin) at 1 uM
In short: (§2)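 Single-point screen at 1 μM on a recombinant panel of 34 clinically relevant kinases; percent inhibition reported.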

[6] = biological target: Receptor-type tyrosine-protein kinase FLT3 (Homo sapiens) (UniProt P36888); assay: Inhibition of recombinant FLT3 (unknown origin) at 1 uM; in short: as §2
HCC827 = assay: Induction of apoptosis in human HCC827 cells at 1 uM after 24 hrs using propidium iodide by flow cytometry; type: functional, cell-based
In short: (§3)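 Apoptosis read by flow cytometry; means ± SD of at least 3 independent experiments; unpaired 2-tailed Student's t test against DMSO-treated cells, p < 0.05.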

[7] = biological target: Receptor tyrosine-protein kinase erbB-2 (Homo sapiens) (UniProt P04626); assay: Inhibition of recombinant ErbB2 (unknown origin) at 1 uM; in short: as §2
[8] = biological target: T2, Epidermal growth factor receptor (Homo sapiens, UniProt P00533); assay: Inhibition of EGFR phosphorylation in human HCC827 cells at 1 uM after 1 hr by Western blot analysis; type: cell-based
[9] = biological target: Tyrosine-protein kinase receptor UFO (Homo sapiens) (UniProt P30530); assay: Inhibition of recombinant AXL (unknown origin) at 1 uM; in short: as §2
[10] = biological target: T1, Hepatocyte growth factor receptor; assay: Inhibition of recombinant c-MET (unknown origin) using poly-AEKY peptide as substrate by ADPGlo assay; settings: TDE = time-dependent effect
MDCK [11] = assay: Antiinvasive activity in MDCK cells assessed as inhibition of HGF-induced cell motility preincubated at 0.3 uM for 1 hr before HGF treatment measured after 48 hrs by cell scattering assay; type: functional, cell-based; settings: Canis lupus familiaris
NCI-H1975 = assay: Cytotoxicity against human NCI-H1975 cells after 48 hrs by MTT assay; type: functional, cell-based; settings: NCI-H1975, 48 h
NCI-H1993 [12] = assay: Induction of apoptosis in human NCI-H1993 cells at 1 uM after 24 hrs using propidium iodide by flow cytometry; type: functional, cell-based; in short: as §3
[13] = biological target: T1, Hepatocyte growth factor receptor; assay: Inhibition of c-MET phosphorylation in human HCC827 cells at 1 uM after 1 hr by Western blot analysis; type: cell-based
[14] = biological target: T2, Epidermal growth factor receptor; assay: Inhibition of EGFR phosphorylation in human NCI-H1993 cells at 1 uM after 1 hr by Western blot analysis; type: cell-based
[15] = biological target: T1, Hepatocyte growth factor receptor; assay: Inhibition of recombinant c-MET (unknown origin) using poly-AEKY peptide as substrate after 60 mins by ADPGlo assay
DU-145 = assay: Antiinvasive activity in human DU145 cells assessed as inhibition of HGF-induced cell motility preincubated for 1 hr before HGF treatment measured after 24 hrs by cell scattering assay; type: functional, cell-based
[16] = Cytotoxicity against human HCC827 cells after 48 hrs by MTT assay; type: functional, cell-based; settings: HCC827, 48 h
[17] = Cytotoxicity against mouse NIH/3T3 cells after 48 hrs by MTT assay; type: cell-based; settings: NIH3T3, 48 h
NCI-H1993 [18] = assay: Cytotoxicity against human NCI-H1993 cells after 48 hrs by MTT assay; type: functional, cell-based; settings: NCI-H1993, 48 h
[19] = biological target: T2, Epidermal growth factor receptor; assay: Competitive inhibition of recombinant EGFR (unknown origin) using poly-GT peptide as substrate by Lineweaver-Burk double reciprocal plot method; in short: as §1
A549 = assay: Cytotoxicity against human A549 cells after 48 hrs by MTT assay; type: functional, cell-based; settings: A549, 48 h
[20] = biological target: Epithelial discoidin domain-containing receptor 1 (Homo sapiens) (UniProt Q08345); assay: Inhibition of recombinant DDR1 (unknown origin) at 1 uM; in short: as §2
[21] = biological target: T2, Epidermal growth factor receptor; assay: Inhibition of recombinant EGFR (unknown origin) using poly-GT peptide as substrate by Transcreener assay
[22] = biological target: Proto-oncogene tyrosine-protein kinase receptor Ret (Homo sapiens) (UniProt P07949); assay: Inhibition of recombinant RET (unknown origin) at 1 uM; in short: as §2

With `COc1cc2c(Oc3ccc(NS(=O)(=O)c4cccc(-c5ccsc5)c4)cc3F)ccnc2cc1OCCCN1CCN(C)CC1` the IC50 [1] was 310 nM, the Activity (MDCK [2]) was “Toxic” and the inhibition [3] was “Active”. For the same molecule, the IC50 (Insulin receptor) was 2870 nM, the inhibition [4] was “Active” and the inhibition [5] was greater than 70%. The inhibition [6] was greater than 70%, the Activity (HCC827) was “Active” and the inhibition [7] was greater than 70%. For the same molecule, the inhibition [8] was “inactive”, the inhibition [9] was greater than 70% and the inhibition [10] was “tde”. For the same molecule, the Activity (MDCK [11]) was “Active”, the IC50 (NCI-H1975) was 2300 nM and the Activity (NCI-H1993 [12]) was “inactive”. The inhibition [13] was “inactive”, the inhibition [14] was “Active” and the IC50 [15] was 398 nM. The IC50 (DU-145) was 1100 nM, the IC50 [16] was 1940 nM and the IC50 [17] was 2350 nM. For the same molecule, the IC50 (NCI-H1993 [18]) was 1360 nM, the inhibition [19] was “Active” and the IC50 (A549) was 4760 nM. The inhibition [20] was greater than 70%, the IC50 [21] was 94 nM and the inhibition [22] was greater than 70%.
